According to ChEMBL document CHEMBL4196195, “( R)- N-(1-Methyl-2-hydroxyethyl)-13-( S)-methyl-arachidonamide (AMG315): A Novel Chiral Potent Endocannabinoid Ligand with Stability to Metabolizing Enzymes” (J Med Chem, 2018):
Activity calls are given as the source filed them.

Tests used:
[1] = target: T1, Cannabinoid receptor 1 (Rattus norvegicus, UniProt P20272); test: Displacement of [3H]CP-55,940 from CB1 receptor in rat brain membranes in absence of FAAH inhibitor PMSF by radioligand binding assay; type: cell membranes, Membrane
[2] = target: T1, Cannabinoid receptor 1; test: Displacement of [3H]CP-55,940 from CB1 receptor in rat brain membranes in presence of FAAH inhibitor PMSF by radioligand binding assay; type: cell membranes, Membrane
[3] = target: Cannabinoid receptor 2 (Mus musculus, UniProt P47936); test: Displacement of [3H]CP-55,940 from mouse CB2 receptor expressed in HEK293 cell membranes in absence of FAAH inhibitor PMSF by radioligand binding assay
Outline: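 Membranes from HEK293 cells expressing human or mouse CB2 (preparations lacking FAAH activity), competing against [3H]CP-55,940. IC50 by nonlinear regression, converted to Ki. Three independent experiments run in triplicate; Ki is the mean of the three.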

[4] = target: Cannabinoid receptor 2 (Homo sapiens, UniProt P34972); test: Displacement of [3H]CP-55,940 from human CB2 receptor expressed in HEK293 cell membranes in absence of FAAH inhibitor PMSF by radioligand binding assay
[5] = target: T1, Cannabinoid receptor 1; test: Agonist activity at rat CB1 receptor expressed in HEK293 cells assessed as inhibition of forskolin-induced cAMP accumulation incubated for 30 mins; type: functional, cell-based
Outline: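 HEK293 cells stably expressing rCB1, harvested with nonenzymatic dissociation reagent, washed in HBSS, 1000–1500 cells/well. Test compound at various concentrations with forskolin (2 μM final) in stimulation buffer, 30 min at room temperature. cAMP read by TR-FRET (Eu-cAMP tracer plus ULight anti-cAMP, 60 min room temperature). Forskolin-stimulated cAMP set to 100%. EC50 from nonlinear regression; two independent experiments in triplicate.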

[6] = target: Cannabinoid receptor 1 (Rattus norvegicus) (UniProt P20272); test: Agonist activity at rat CB1 receptor expressed in HEK293 cells assessed as inhibition of forskolin-induced cAMP accumulation incubated for 30 mins relative to 500 nM CP-55,940; type: functional, cell-based
[7] = target: T2, Prostaglandin G/H synthase 2 (Mus musculus, UniProt Q05769); test: Stability assessed as mouse COX2-mediated compound oxidation by measuring oxygen consumption by polarographic assay; type: ADME
T2 sequence (Q05769 whole entry): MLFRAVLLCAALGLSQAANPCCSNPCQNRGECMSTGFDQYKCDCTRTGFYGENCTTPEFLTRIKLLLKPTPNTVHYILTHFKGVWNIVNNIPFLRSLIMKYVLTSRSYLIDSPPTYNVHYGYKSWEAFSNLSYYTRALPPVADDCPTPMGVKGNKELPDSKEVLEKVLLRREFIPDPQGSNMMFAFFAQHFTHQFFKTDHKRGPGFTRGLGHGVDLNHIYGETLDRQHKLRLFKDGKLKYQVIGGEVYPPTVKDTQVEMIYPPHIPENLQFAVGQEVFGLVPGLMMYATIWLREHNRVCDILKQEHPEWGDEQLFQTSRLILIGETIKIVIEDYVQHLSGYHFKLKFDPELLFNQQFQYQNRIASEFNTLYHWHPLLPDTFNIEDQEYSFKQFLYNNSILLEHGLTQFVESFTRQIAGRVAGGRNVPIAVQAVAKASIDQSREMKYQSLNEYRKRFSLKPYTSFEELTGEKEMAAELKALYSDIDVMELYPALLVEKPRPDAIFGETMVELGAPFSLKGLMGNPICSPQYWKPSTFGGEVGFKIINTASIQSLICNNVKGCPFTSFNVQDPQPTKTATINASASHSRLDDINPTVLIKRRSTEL

[8] = target: T3, FAAH (fatty-acid amide hydrolase 1) (Homo sapiens, UniProt O00519); test: Stability assessed as human FAAH-mediated compound hydrolysis by LC-MS/MS analysis; type: ADME; conditions: human FAAH (fatty-acid amide hydrolase 1), read-out: Stability
T3 sequence (O00519 whole entry): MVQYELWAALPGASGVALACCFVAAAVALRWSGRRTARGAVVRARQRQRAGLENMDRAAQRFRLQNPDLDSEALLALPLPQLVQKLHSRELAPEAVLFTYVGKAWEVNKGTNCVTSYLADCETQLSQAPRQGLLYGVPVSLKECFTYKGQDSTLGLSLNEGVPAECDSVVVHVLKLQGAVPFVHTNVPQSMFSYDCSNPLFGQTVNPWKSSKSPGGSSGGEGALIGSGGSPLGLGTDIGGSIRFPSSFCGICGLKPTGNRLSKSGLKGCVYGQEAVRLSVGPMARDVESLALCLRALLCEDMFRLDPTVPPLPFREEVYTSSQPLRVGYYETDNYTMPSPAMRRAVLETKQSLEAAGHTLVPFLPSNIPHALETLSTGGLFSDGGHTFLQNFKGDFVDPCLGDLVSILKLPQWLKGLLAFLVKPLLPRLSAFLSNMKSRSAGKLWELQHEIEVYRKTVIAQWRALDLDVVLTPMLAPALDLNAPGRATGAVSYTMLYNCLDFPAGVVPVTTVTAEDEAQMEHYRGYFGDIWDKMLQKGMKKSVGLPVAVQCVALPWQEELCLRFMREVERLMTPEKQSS
Outline: (§1)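 Expressed, partially purified rat or human FAAH incubated with compound, or AEA as reference substrate, for 30 min. Aliquots at time points quenched in acetonitrile to precipitate protein. Remaining compound measured by LC-MS/MS on a cyano column with 10 mM ammonium acetate pH 7.3/methanol at 0.5 mL/min.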

[9] = target: T3, FAAH (fatty-acid amide hydrolase 1); test: Stability assessed as half life for human FAAH-mediated compound hydrolysis by LC-MS/MS analysis; type: ADME; conditions: human FAAH (fatty-acid amide hydrolase 1); outline: as §1
[10] = tested on: Mus musculus; test: Antiallodynic activity in CD1 mouse model of CFA-induced inflammatory pain assessed as increase in CFA-reduced mechanical paw withdrawal threshold at 20 mg/kg, ip measured at 10 mins post injection; type: functional, organism-based
Outline: (§2)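 Adult male mice (39 ± 10 g), wild-type CD1 or CB1 KO on CD1 background, single housed. CFA:saline 1:1 (20 μL) injected intraplantar into right hind paw; 48 h allowed before dosing. Drug given ip in 5 mL/kg, vehicle group included. Electronic von Frey (90 g probe) after ≥30 min habituation, read in duplicate per paw, at baseline, 48 h post-CFA and 10, 30, 60, 120 min post-dose. Two-way mixed ANOVA with Bonferroni post hoc tests.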

[11] = tested on: Mus musculus; test: Antiallodynic activity in CD1 mouse model of CFA-induced inflammatory pain assessed as increase in CFA-reduced mechanical paw withdrawal threshold at 20 mg/kg, ip measured up to 30 mins post injection; type: functional, organism-based; outline: as §2
[12] = tested on: Mus musculus; test: Antiallodynic activity in CD1 mouse model of CFA-induced inflammatory pain assessed as increase in CFA-reduced mechanical paw withdrawal threshold at 20 mg/kg, ip measured at 60 mins post injection; type: functional, organism-based; outline: as §2
[13] = tested on: Mus musculus; test: Antiallodynic activity in CD1 mouse model of CFA-induced inflammatory pain assessed as increase in CFA-reduced mechanical paw withdrawal threshold at 20 mg/kg, ip measured at 120 mins post injection; type: functional, organism-based; outline: as §2

Chain of Cannabinoid receptor 2 (Mus musculus, UniProt P47936) (P47936 whole entry): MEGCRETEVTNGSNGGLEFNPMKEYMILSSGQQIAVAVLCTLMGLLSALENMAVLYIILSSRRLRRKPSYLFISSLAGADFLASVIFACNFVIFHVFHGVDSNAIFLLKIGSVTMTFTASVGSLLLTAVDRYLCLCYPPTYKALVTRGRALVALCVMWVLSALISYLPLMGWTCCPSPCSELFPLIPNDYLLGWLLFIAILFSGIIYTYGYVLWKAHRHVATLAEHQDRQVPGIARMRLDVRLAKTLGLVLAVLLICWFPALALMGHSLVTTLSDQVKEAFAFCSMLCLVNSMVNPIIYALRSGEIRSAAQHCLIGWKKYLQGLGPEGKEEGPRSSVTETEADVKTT
T1 sequence (P20272 whole entry): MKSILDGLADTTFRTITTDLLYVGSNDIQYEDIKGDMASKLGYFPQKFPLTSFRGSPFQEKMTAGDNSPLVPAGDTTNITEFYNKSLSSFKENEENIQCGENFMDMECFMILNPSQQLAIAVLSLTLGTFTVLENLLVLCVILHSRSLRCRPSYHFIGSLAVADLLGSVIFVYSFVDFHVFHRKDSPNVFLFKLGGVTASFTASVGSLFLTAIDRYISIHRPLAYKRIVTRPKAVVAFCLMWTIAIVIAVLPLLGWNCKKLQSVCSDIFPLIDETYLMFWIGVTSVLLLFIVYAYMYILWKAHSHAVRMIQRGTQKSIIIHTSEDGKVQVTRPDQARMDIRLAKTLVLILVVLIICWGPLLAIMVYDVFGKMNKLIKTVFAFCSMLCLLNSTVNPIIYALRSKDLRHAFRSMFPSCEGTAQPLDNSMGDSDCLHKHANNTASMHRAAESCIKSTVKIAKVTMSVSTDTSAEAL
Chain of Cannabinoid receptor 1 (Rattus norvegicus) (P20272 whole entry): as above
Chain of Cannabinoid receptor 2 (Homo sapiens, UniProt P34972) (P34972 whole entry): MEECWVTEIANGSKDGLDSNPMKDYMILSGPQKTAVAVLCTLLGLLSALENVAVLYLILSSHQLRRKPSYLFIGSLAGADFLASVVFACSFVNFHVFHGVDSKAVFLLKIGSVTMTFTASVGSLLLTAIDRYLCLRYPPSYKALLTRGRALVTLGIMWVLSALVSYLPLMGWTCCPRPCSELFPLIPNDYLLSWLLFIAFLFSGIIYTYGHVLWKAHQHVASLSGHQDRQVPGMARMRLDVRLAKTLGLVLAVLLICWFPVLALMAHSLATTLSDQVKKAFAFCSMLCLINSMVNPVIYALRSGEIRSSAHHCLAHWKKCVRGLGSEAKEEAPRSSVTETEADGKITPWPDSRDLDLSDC

Structure (SMILES) | Ki [1] [nM] | Ki [2] [nM] | Ki [3] [nM] | Ki [4] [nM] | EC50 ([5]; read-out: EC50) [nM] | Emax [6] | Stability [7] | half-life [8] [min] | half-life [9] [min] | EC50 ([5]; hek293) | Activity [10] | Activity [11] | Activity [12] | Activity [13]
CCCCC/C=C\[C@H](C)/C=C\C/C=C\C/C=C\CCCC(=O)NCCCl | 45.3 | 3.9 | 401 | 10.4 |  |  |  |  |  |  |  |  |  | 
CCCCC/C=C\C/C=C\C/C=C\[C@H](C)/C=C\CCCC(=O)NCCO | 326 | 1.7 | 7.5 | 24.7 | 4.8 | 100% | Stable |  |  |  |  |  |  | 
CCCCC/C=C\[C@H](C)/C=C\C/C=C\C/C=C\CCCC(=O)NC1CCC1 | 17.6 | 23.1 | 90 | 6.8 | 36.1 | 92% | Stable | 30 |  |  |  |  |  | 
CCCCC/C=C\[C@H](C)/C=C\C/C=C\C/C=C\CCCC(=O)NC1CC1 | 14.7 | 1.5 | 57.5 | 4.3 | 0.3 | 88% | Stable |  | 25.2 |  |  |  |  | 
C[C@H](/C=C\C/C=C\C/C=C\CCCC(=O)N[C@H](C)CO)/C=C\CCCOc1ccccc1 | 65 | 83 | > 1000 | 286 |  |  |  |  |  |  |  |  |  | 
CCCCC/C=C\C/C=C\C/C=C\[C@@H](C)/C=C\CCCC(=O)N[C@H](C)CO | 29.3 | 21.4 | > 1000 | 120 | 58.3 | 98% | Stable |  |  |  |  |  |  | 
CCCCC/C=C\[C@@H](C)/C=C\C/C=C\C/C=C\CCCC(=O)NCCO | > 1000 | > 1000 | > 1000 | > 1000 |  | inactive |  |  |  | Not Active |  |  |  | 
C[C@H](/C=C\C/C=C\C/C=C\CCCC(=O)NC1CC1)/C=C\CCCCCN=C=S | 20.3 | 15.6 | 47.7 | 22.1 |  |  |  |  |  |  |  |  |  | 
CCCCC/C=C\[C@H](C)/C=C\C/C=C\C/C=C\CCCC(=O)NCCO | > 1000 | 4.8 | 137 | 50.5 | 13.2 | 88% | Stable |  | 13.5 |  |  |  |  | 
CCCCC/C=C\[C@@H](C)/C=C\C/C=C\C/C=C\CCCC(=O)N[C@H](C)CO | > 1000 | > 1000 | > 1000 |  |  |  |  |  |  |  |  |  |  | 
C[C@H](/C=C\C/C=C\C/C=C\CCCC(=O)NC1CC1)/C=C\CCCCCN=[N+]=[N-] | 10.5 | 6.3 | 13.3 | 8.5 | 1.9 | 85% |  |  |  |  |  |  |  | 
CCCCC/C=C\C/C=C\C/C=C\C/C=C\CCCC(=O)N[C@H](C)CO [METHANANDAMIDE] |  |  | > 1000 |  |  |  |  |  |  |  | Active | Active | Active | inactive
CCCCC/C=C\[C@H](C)/C=C\C/C=C\C/C=C\CCCC(=O)NC1CCCC1 | 123 | 79 | 387 | 139 |  |  |  | 30 |  |  |  |  |  | 
C#CCNC(=O)CCC/C=C\C/C=C\C/C=C\[C@@H](C)/C=C\CCCCC | 8.6 | 4.3 | 74 | 11.2 | 10.4 | 89% |  | 30 |  |  |  |  |  | 
CCCCC/C=C\C/C=C\[C@H](C)/C=C\C/C=C\CCCC(=O)NCCO | > 1000 | > 1000 | > 1000 | > 1000 |  |  |  |  |  |  |  |  |  | 
CCCCC/C=C\C/C=C\C/C=C\[C@@H](C)/C=C\CCCC(=O)NCCO | > 1000 | 520 | > 1000 | 188 |  | inactive | Stable |  |  | Not Active |  |  |  | 
CCCCC/C=C\C/C=C\[C@@H](C)/C=C\C/C=C\CCCC(=O)NCCO | > 1000 | > 1000 | > 1000 | > 1000 |  |  |  |  |  |  |  |  |  | 
